# Results collected from several papers.
# Each line is one published result; the experiments were not run side by side.
# Target: Tyrosine-protein kinase Lyn (LYN, Homo sapiens, UniProt P07948)
Structure (SMILES),test,conditions,remaining binding
O=C(NCC1CCOCC1)c1n[nH]cc1NC(=O)c1c(F)cccc1F,"binding, competition with immobilised ligand",1 µM,92%
O=C(NCc1ncc(C(F)(F)F)cc1Cl)c1ccc2c(c1)C1(CCS(=O)(=O)CC1)[C@H](C1CC1)N2S(=O)(=O)c1ccc(F)cc1,"cell-free assay, competition with immobilised ligand",1 µM,100%
O=C(NCCCN1CCOCC1)c1ccc(Nc2nccc(-c3cc4ccccc4s3)n2)cc1,"binding, competition with immobilised ligand",1 µM,94%
CNC(=O)[C@@H]1CC[C@@H](n2c(-c3ccc4cnccc4c3)nc3ccc(C(=O)NCc4cccc(C(N)=O)c4)cc32)C1,"binding, competition with immobilised ligand",1 µM,95%
CN(CCCC(F)(F)F)c1nccc(-c2cnn3ncccc23)n1,binding,1 µM,86%
Cc1cnc(Nc2ccc(C(=O)N3CCC(N4CCCC4)CC3)cc2)nc1-c1cc2ccccc2s1,"binding, competition with immobilised ligand",1 µM,78%
COc1cc(-c2cn(C3CCc4c(F)cccc4N(CC(F)(F)F)C3=O)nn2)ccc1-n1cnc(C)c1 (stereo not drawn),"cell-free assay, competition with immobilised ligand",1 µM,100%
C[C@@H](c1ccc(-n2cnc3c(N)ncnc32)cc1)N1CCc2nn(C)c(Cc3ccccc3)c2C1=O,"binding, competition with immobilised ligand",0.1 µM,100%
c1cncc(-c2cccc(Nc3nccc(NC4CCCCC4)n3)c2)c1,"binding, competition with immobilised ligand",10 µM,48%
CO[C@@H](C)c1c(Nc2ccc([C@@H](N(C)C(=O)C3CCS(=O)(=O)CC3)C(F)(F)F)cc2)cnc2cc(Cl)nn12,"cell-free assay, competition with immobilised ligand",1 µM,97%
CN(c1nccc(-c2cnn3ncccc23)n1)C1CC1,binding,1 µM,86%
CNC(=O)Nc1ccc2c(c1)[C@@]1(CC2)OC(=O)N(CC(=O)N(Cc2ccc(F)cc2)[C@@H](C)C(F)(F)F)C1=O,"cell-free assay, competition with immobilised ligand",1 µM,100%
CCN1CCN(Cc2ccc(C(=O)Nc3ccc(C)c(Oc4ccc5c(c4)CC(=O)N5)c3)cc2C(F)(F)F)CC1,"binding, competition with immobilised ligand",1 µM,52%
N[C@H]1CCN(c2nccc(-c3cnn4ncccc34)n2)C1,binding,1 µM,99%
CC1=C(C#N)C(c2ccc3c(c2)c(NC(=O)c2ccccc2C)nn3C)C(C#N)=C(C)N1,"cell-free assay, competition with immobilised ligand",1 µM,89%
CC1CCCN1c1nccc(-c2cnn3ncccc23)n1 (stereo not drawn),binding,1 µM,84%
CCC(=O)N[C@@H]1CC[C@H](C(=O)N(C)c2ccc(-c3nc4ccccc4o3)cc2)C1,"cell-free assay, competition with immobilised ligand",1 µM,92%
CN(C)c1nccc(-c2cnn3ncccc23)n1,binding,1 µM,83%
O=C(c1ccc(Nc2nccc(-c3cc4ccccc4s3)n2)cc1)N1CCC(N2CCCC2)CC1,"binding, competition with immobilised ligand",1 µM,97%
Cc1ccc(-n2nc(C(C)(C)C)cc2NC(=O)Nc2ccc(-n3c(N)c(C(N)=O)c4nc5ccccc5nc43)cc2)cc1,"cell-free assay, competition with immobilised ligand",1 µM,0.85%
C[C@H]1CCN(c2nccc(-c3cnn4ncccc34)n2)C1,binding,1 µM,64%
COc1ncc2cc3ccccc3nc2c1C#N,"cell-free assay, competition with immobilised ligand",5 µM,94%
CSc1cccnc1N1CCN(Cc2nc3ccccc3[nH]2)CC1,"cell-free assay, competition with immobilised ligand",1 µM,95%
F[C@@H]1CCN(c2nccc(-c3cnn4ncccc34)n2)C1,binding,1 µM,87%
